Seven compounds from ChEMBL document CHEMBL3232791, “Synthesis and antibacterial evaluation of amino acid-antibiotic conjugates” (2014) can be followed below.

Common to all, as to type: functional
The subject of assay [1] is Escherichia coli. As to the kind of experiment: Antibacterial activity against Escherichia coli DH5alpha assessed as growth inhibition at 100 ug/ml after 16 hrs by spectrophotometric method. The following applies: DH5[alpha], read-out: GI. In short, it runs like this: (§1)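 Growth inhibition read as OD600 on 300 µL culture samples, with untreated control cultures taken as maximum growth. Percent inhibition = (OD600 control − OD600 treated) × 100 / OD600 control. Parent antibiotics and their conjugates were run in parallel at three concentrations per compound, in biological duplicate.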

The test system of assay [2] is Staphylococcus aureus. As to the kind of experiment: Antibacterial activity against Staphylococcus aureus RN4220 assessed as growth inhibition at 75 ug/ml after 16 hrs by spectrophotometric analysis. The following applies: RN4220, 16 h, read-out: GI. The method in brief: as §1
The subject of assay [3] is Staphylococcus aureus. As to the kind of experiment: Antibacterial activity against Staphylococcus aureus RN4220 assessed as growth inhibition at 150 ug/ml after 16 hrs by spectrophotometric analysis. The following applies: RN4220, 16 h, read-out: GI. The method in brief:
as §1

The subject of assay [4] is Escherichia coli. The assay can be described thus: Antibacterial activity against Escherichia coli DH5alpha assessed as growth inhibition at 50 ug/ml after 16 hrs by spectrophotometric method. The following applies: DH5[alpha], read-out: GI. The method in brief:
as §1

Assay [5] concerns Escherichia coli. The assay can be described thus: Antibacterial activity against Escherichia coli DH5alpha assessed as growth inhibition at 75 ug/ml after 16 hrs by spectrophotometric method. The following applies: DH5[alpha], read-out: GI. In short, it runs like this: as §1
Assay [6] deals with Staphylococcus aureus. As to the kind of experiment: Antibacterial activity against Staphylococcus aureus RN4220 assessed as growth inhibition at 300 ug/ml after 16 hrs by spectrophotometric analysis. The following applies: RN4220, 16 h, read-out: GI. The method in brief:
as §1

For assay [7], the system named is Staphylococcus aureus. The assay can be described thus: Antibacterial activity against Staphylococcus aureus RN4220 assessed as growth inhibition at 50 ug/ml after 16 hrs by spectrophotometric analysis. The following applies: RN4220, 16 h, read-out: GI. In short, it runs like this: as §1
Assay [8] has as its system Staphylococcus aureus. The assay can be described thus: Antibacterial activity against Staphylococcus aureus RN4220 assessed as growth inhibition at 100 ug/ml after 16 hrs by spectrophotometric analysis. The following applies: RN4220, 16 h, read-out: GI. The method in brief: as §1
The subject of assay [9] is Staphylococcus aureus. As to the kind of experiment: Antibacterial activity against Staphylococcus aureus RN4220 assessed as growth inhibition at 200 ug/ml after 16 hrs by spectrophotometric analysis. The following applies: RN4220, 16 h, read-out: GI. In short, it runs like this:
as §1

For assay [10], the system named is Bacillus subtilis. The assay can be described thus: Antibacterial activity against Bacillus subtilis 168 assessed as growth inhibition at 10 ug/ml after 16 hrs by spectrophotometric analysis. The following applies: subsp. subtilis str. 168, 16 h, read-out: GI. The method in brief: as §1
For assay [11], the system named is Escherichia coli. The assay can be described thus: Antibacterial activity against Escherichia coli DH5alpha assessed as growth inhibition at 5 ug/ml after 16 hrs by spectrophotometric method. The following applies: DH5[alpha], read-out: GI. In short, it runs like this:
as §1

For assay [12], the system named is Bacillus subtilis. The assay can be described thus: Antibacterial activity against Bacillus subtilis 168 assessed as growth inhibition at 20 ug/ml after 16 hrs by spectrophotometric analysis. The following applies: subsp. subtilis str. 168, 16 h, read-out: GI. In short, it runs like this: as §1
Assay [13] relates to Escherichia coli. As to the kind of experiment: Antibacterial activity against Escherichia coli DH5alpha assessed as growth inhibition at 2.5 ug/ml after 16 hrs by spectrophotometric method. The following applies: DH5[alpha], read-out: GI. In short, it runs like this: as §1
For assay [14], the system named is Bacillus subtilis. As to the kind of experiment: Antibacterial activity against Bacillus subtilis 168 assessed as growth inhibition at 40 ug/ml after 16 hrs by spectrophotometric analysis. The following applies: subsp. subtilis str. 168, 16 h, read-out: GI. In short, it runs like this: as §1
The subject of assay [15] is Escherichia coli. As to the kind of experiment: Antibacterial activity against Escherichia coli DH5alpha assessed as growth inhibition at 10 ug/ml after 16 hrs by spectrophotometric method. The following applies: DH5[alpha], read-out: GI. In short, it runs like this: as §1

Regarding `Cc1ncc([N+](=O)[O-])n1CCOC(=O)[C@H](C)NC(=O)OCc1ccccc1`, the inhibition of growth at 100 µg/mL in the assay with Escherichia coli [1] amounted to 8.28%. Besides, the values for the inhibition of growth at 75 µg/mL in the assay with Staphylococcus aureus [2] and in the assay on Escherichia coli [5] were 8.86% and 3.79%, respectively. Further, in the assay on Staphylococcus aureus [3], the inhibition of growth at 150 µg/mL amounted to 22.5%. In addition, the inhibition of growth at 50 µg/mL in the assay on Escherichia coli [4] turned out to be 2.22%. In the assay with Staphylococcus aureus [6], the inhibition of growth at 300 µg/mL was 45.9%.
Turning to `CCn1cc(C(=O)O)c(=O)c2cnc(N3CCN(C(=O)CNC(=O)OCc4ccccc4)CC3)nc21`, the inhibition of growth at 50 µg/mL in the assay on Staphylococcus aureus [7] stood at 32.9%. Besides, the inhibition of growth at 100 µg/mL in the assay with Staphylococcus aureus [8] was 52.2%. Also, in the assay with Staphylococcus aureus [9], the inhibition of growth at 200 µg/mL worked out at 57.4%. In addition, the inhibition of growth at 10 µg/mL was 88.2% in the assay with Bacillus subtilis [10] and -8.93% in the assay with Escherichia coli [15]. The inhibition of growth at 5 µg/mL with Escherichia coli [11] is -11.1%. For the same compound, the inhibition of growth at 20 µg/mL in the assay on Bacillus subtilis [12] was -7.68%. Also, in the assay with Escherichia coli [13], the inhibition of growth at 2.5 µg/mL is -13.4%. Moreover, the inhibition of growth at 40 µg/mL in the assay on Bacillus subtilis [14] was found to be 91.7%.
For `Cc1ncc([N+](=O)[O-])n1CCOC(=O)[C@H](Cc1ccccc1)NC(=O)OCc1ccccc1`, the inhibition of growth at 100 µg/mL in the assay on Escherichia coli [1] was found to be 7.7%. In addition, the inhibition of growth at 75 µg/mL with Staphylococcus aureus [2] is -0.03%; in the assay on Escherichia coli [5] it was 5.73%. Moreover, the inhibition of growth at 150 µg/mL with Staphylococcus aureus [3] came to 6.66%. Further, the inhibition of growth at 50 µg/mL with Escherichia coli [4] was 4.44%. Besides, the inhibition of growth at 300 µg/mL in the assay on Staphylococcus aureus [6] is 20.5%.
With `CCn1cc(C(=O)O)c(=O)c2cnc(N3CCN(C(=O)[C@H](C)NC(=O)OCc4ccccc4)CC3)nc21`, the inhibition of growth at 50 µg/mL in the assay on Staphylococcus aureus [7] is 38%. The inhibition of growth at 100 µg/mL in the assay on Staphylococcus aureus [8] worked out at 55.4%. Also, the inhibition of growth at 200 µg/mL in the assay with Staphylococcus aureus [9] was found to be 63%. The inhibition of growth at 10 µg/mL is 90.3% with Bacillus subtilis [10] and 1.75% in the assay with Escherichia coli [15]. The inhibition of growth at 5 µg/mL in the assay on Escherichia coli [11] was -12.1%. Moreover, in the assay on Bacillus subtilis [12], the inhibition of growth at 20 µg/mL was 5.34%. Besides, the inhibition of growth at 2.5 µg/mL in the assay with Escherichia coli [13] was -12%. For the same compound, in the assay with Bacillus subtilis [14], the inhibition of growth at 40 µg/mL is 60.1%.
Take `CCn1cc(C(=O)O)c(=O)c2cnc(N3CCN(C(=O)[C@H](Cc4ccccc4)NC(=O)OCc4ccccc4)CC3)nc21`: the inhibition of growth at 50 µg/mL in the assay with Staphylococcus aureus [7] was found to be 49.6%. In addition, the inhibition of growth at 100 µg/mL with Staphylococcus aureus [8] turned out to be 60.1%. In addition, the inhibition of growth at 200 µg/mL with Staphylococcus aureus [9] worked out at 72.9%. In addition, the figures for the inhibition of growth at 10 µg/mL in the assay with Bacillus subtilis [10] and in the assay on Escherichia coli [15] were 6.09% and 9.45%, respectively. Further, the inhibition of growth at 5 µg/mL in the assay on Escherichia coli [11] is -6.38%. The inhibition of growth at 20 µg/mL with Bacillus subtilis [12] came out at 13.8%. The inhibition of growth at 2.5 µg/mL with Escherichia coli [13] was -11.5%. The inhibition of growth at 40 µg/mL with Bacillus subtilis [14] stood at 77%.
As to `Cc1ncc([N+](=O)[O-])n1CCOC(=O)CNC(=O)OCc1ccccc1`, the inhibition of growth at 100 µg/mL in the assay on Escherichia coli [1] stood at 6.59%. In addition, the inhibition of growth at 75 µg/mL with Staphylococcus aureus [2] worked out at 0.33%; in the assay with Escherichia coli [5], 1.61%. Further, the inhibition of growth at 150 µg/mL in the assay with Staphylococcus aureus [3] worked out at 23.5%. Further, the inhibition of growth at 50 µg/mL with Escherichia coli [4] was determined as 8.23%. In the assay on Staphylococcus aureus [6], the inhibition of growth at 300 µg/mL is 23.6%.
Regarding `CCn1cc(C(=O)O)c(=O)c2cnc(N3CCN(C(=O)[C@@H](NC(=O)OCc4ccccc4)C(C)C)CC3)nc21`, the inhibition of growth at 50 µg/mL in the assay on Staphylococcus aureus [7] was determined as 45.7%. Besides, the inhibition of growth at 100 µg/mL in the assay with Staphylococcus aureus [8] was 60%. The inhibition of growth at 200 µg/mL in the assay with Staphylococcus aureus [9] came to 70.6%. Also, the inhibition of growth at 10 µg/mL with Bacillus subtilis [10] is 4.69%; with Escherichia coli [15], 27.2%. The inhibition of growth at 5 µg/mL with Escherichia coli [11] was -6.67%. For the same compound, the inhibition of growth at 20 µg/mL in the assay with Bacillus subtilis [12] stood at 17%. Besides, the inhibition of growth at 2.5 µg/mL in the assay on Escherichia coli [13] is -9.71%. The inhibition of growth at 40 µg/mL in the assay on Bacillus subtilis [14] was found to be 78.2%.
